TDP2 absorb: TDP2 (human) inhibition, absorbance primary screen. O95551. recombinant TDP2, T5PNP hydrolysis, p-nitrophenol absorbance 415 nm. inhibition, % at 12.8 µM. hit rate 0.34% among 370,000. AID 720702;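 active = inhibition above the mean of all tested compounds plus 3 SD, set per campaign, cut at about 25% in these data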;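 note: 0% = DMSO with enzyme and 100% = buffer with substrate but no TDP2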
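Assay system: Recombinant human TDP2 | Quantity: 120 nM TDP2 per well | Incubation: 2 h at 37 °C | Signal: Epi absorbance | Evaluation: Percent inhibition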
CASP6 VEID inh: inhibitors of human caspase-6; P55212; purified caspase-6, Z-VEID-R110 cleavage fluorescence; inhibition, % at 12.5 µM; hit rate 0.53% among 350,000; AID 686996;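 active = mean inhibition across replicates at least about 35%, with every replicate also reaching that limit, limit read from the data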;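 note: 0% = median of neutral control wells and 100% = no fluorescence left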
LEDGF integ inh: blocks HIV-1 LEDGF/p75-dependent DNA integration | TR-FRET IN-LEDGF/p75 DNA integration, Eu/Cy5 | inhibition, % at 3.7 µM | hit rate 0.64% among 370,000 | AID 743269;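 active = inhibition above the screen-wide mean plus 3 SD, cut at about 13% in these data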;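 note: signal is the Cy5 over europium emission ratio at 671 and 618 nm; 0% = plate median of compound wells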
NSD2 inh: blocks human histone methyltransferase NSD2; NSD2 peptide methylation, AlphaScreen, 120 min; inhibition, % at 12.5 µM; hit rate 0.54% among 310,000; AID 743445; in the data active = inhibition above about 50%
Target sequence (O96028 whole entry, looked up): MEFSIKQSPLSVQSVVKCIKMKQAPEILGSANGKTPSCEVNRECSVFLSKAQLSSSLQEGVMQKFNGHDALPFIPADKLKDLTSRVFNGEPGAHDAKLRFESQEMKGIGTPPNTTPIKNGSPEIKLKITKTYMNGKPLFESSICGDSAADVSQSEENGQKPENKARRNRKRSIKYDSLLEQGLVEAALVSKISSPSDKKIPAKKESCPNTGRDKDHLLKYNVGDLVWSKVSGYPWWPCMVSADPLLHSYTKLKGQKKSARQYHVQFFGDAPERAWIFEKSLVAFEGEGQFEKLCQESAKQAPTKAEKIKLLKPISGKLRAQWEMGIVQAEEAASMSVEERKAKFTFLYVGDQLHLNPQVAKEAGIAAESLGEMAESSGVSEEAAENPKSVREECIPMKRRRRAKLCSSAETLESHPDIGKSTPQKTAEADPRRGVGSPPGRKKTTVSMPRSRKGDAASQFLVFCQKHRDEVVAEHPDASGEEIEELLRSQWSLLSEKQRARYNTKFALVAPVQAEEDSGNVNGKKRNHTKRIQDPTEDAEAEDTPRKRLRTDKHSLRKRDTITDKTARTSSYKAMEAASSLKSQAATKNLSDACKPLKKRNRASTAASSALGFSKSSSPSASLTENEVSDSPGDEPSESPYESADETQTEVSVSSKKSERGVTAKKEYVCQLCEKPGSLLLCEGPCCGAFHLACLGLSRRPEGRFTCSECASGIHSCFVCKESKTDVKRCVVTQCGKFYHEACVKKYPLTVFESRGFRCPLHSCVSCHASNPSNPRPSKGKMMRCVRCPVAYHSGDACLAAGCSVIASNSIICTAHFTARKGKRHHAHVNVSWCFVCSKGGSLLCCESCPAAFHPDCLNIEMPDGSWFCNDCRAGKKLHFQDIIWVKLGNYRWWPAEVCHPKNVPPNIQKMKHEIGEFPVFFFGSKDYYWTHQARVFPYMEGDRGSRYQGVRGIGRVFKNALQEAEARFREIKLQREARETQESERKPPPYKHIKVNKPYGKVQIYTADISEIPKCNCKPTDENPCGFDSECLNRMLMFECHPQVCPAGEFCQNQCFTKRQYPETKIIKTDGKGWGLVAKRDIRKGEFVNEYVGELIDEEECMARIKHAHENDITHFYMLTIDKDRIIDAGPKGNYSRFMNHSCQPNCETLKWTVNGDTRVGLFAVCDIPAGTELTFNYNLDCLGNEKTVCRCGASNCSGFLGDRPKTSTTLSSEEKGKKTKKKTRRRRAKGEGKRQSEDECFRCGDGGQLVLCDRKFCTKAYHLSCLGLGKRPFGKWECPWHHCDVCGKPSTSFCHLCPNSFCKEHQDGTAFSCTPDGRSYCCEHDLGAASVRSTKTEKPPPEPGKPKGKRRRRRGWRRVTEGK
MBD2 DNA inh: MBD2-methylated oligo binding inhibition; Q9UBB5; TR-FRET, MBD2 binding to methylated oligonucleotide; inhibition, % at 4.4 µM; hit rate 0.31% among 370,000; AID 686964; in the data active = inhibition above about 13%
UHRF1 MBD2 ctr: blocks human UHRF1 binding to methylated DNA | inhibition, % at 4.4 µM | Q96T88 | hit rate 0.75% among 370,000 | UHRF1 binding to methylated oligo, TR-FRET; in the data active = inhibition above about 21%;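 note: UHRF1 SRA domain binding a hemimethylated CpG hairpin DNA probe; 0% = median of test compound wells and 100% = reference inhibitor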
* marks the source's active call; other numbers are inactive results; . = not tested or not shown. A selection: hits, their analogues and other compounds. The true share with any hit is near 1.8%.

SMILES	TDP2 absorb	CASP6 VEID inh	LEDGF integ inh	NSD2 inh	MBD2 DNA inh	UHRF1 MBD2 ctr
O=C(Nc1cccc(Cl)c1N1CCOCC1)c1ccco1	-22.6	5.2	-5.8	-6.1	1.7	6.4
CC(C)NC(=O)N(C)C[C@H]1OCCCC[C@@H](C)Oc2ccc(N(C)C)cc2C(=O)N([C@@H](C)CO)C[C@H]1C	.	-2.4	.	.	.	.
O=C(O)CSc1cc(NS(=O)(=O)c2ccc(Cl)cc2)c2ccccc2c1O	62.8*	95.8*	12.8	136.9*	-15.2	-4.8
COc1ccccc1NC(=O)N[C@@H]1CC[C@H](CC(=O)N[C@@H](C)c2ccccc2)O[C@H]1CO	.	-2.7	.	.	.	.
O=C1O[C@@H](c2ccccc2)[C@@H](c2ccccc2)N2[C@@H](c3ccccc3OCCO)[C@]3(C(=O)Nc4ccccc43)[C@@H](C(=O)O)[C@H]12	.	35.6*	.	.	.	.
C[C@@H]1CCCCO[C@@H](CN(C)C(=O)c2ccccc2)[C@@H](C)CN([C@@H](C)CO)C(=O)c2cc(NS(=O)(=O)c3ccc(F)cc3)ccc2O1	.	-1.1	.	.	.	.
Oc1cc(O)c(CN2CCOCC2)cc1CN1CCOCC1	-0.3	-2.2	7.4	3.1	-0.8	3.8
CCN(CC)CCNC(=O)c1cc2c(-c3cccc(OC)c3)nn(C)c2s1	12.9	-2.7	-1.5	30.4	6.0	7.1
CCCNC(=O)C[C@@H]1CC[C@@H]2[C@H](COC[C@H](O)CN2C(=O)C2CCOCC2)O1	.	-1.6	.	.	.	.
S=c1[nH]cc(-c2ccccc2)n1-c1cccc(Cl)c1	-1.1	55.4*	-1.1	4.9	-1.8	-3.6
CC(C)c1ccc(NC(=S)NN2CCOCC2)cc1	-4.0	-2.4	2.8	-0.4	7.4	2.6
C[C@@H]1CN([C@@H](C)CO)C(=O)c2cc(NS(=O)(=O)c3ccc(Cl)cc3)ccc2O[C@@H](C)CCCCO[C@H]1CN(C)Cc1ccc(C(F)(F)F)cc1	.	1.0	.	.	.	.
Cc1cccc(NC(=O)CN(C)S(=O)(=O)c2cccc3cccnc23)c1C	-2.8	2.2	1.4	0.3	1.3	-0.4
COc1cccc(C(=O)NCc2nnc(SCC(=O)Nc3nccs3)n2-c2ccccc2)c1	-8.5	-4.4	0.9	.	2.5	95.5*
O=C(Nc1cc(F)ccc1F)N1CC(=O)N2[C@H](CO)[C@H](c3ccc(C#CC4CCCC4)cc3)[C@@H]2C1	.	-2.3	.	.	.	.
CC(=O)c1ccc(OCc2cn(CC(=O)c3ccc(O)cc3)nn2)c(C)c1	3.6	7.5	3.1	.	11.3	22.8*
O=C(CCCC(=O)NC1CCCC1)NC1CCCC1	-12.2	.	2.9	-3.2	-4.8	2.1
COCCn1cnc2c(c1=O)c1nc3ccccc3nc1n2/N=C/c1cccc(OC)c1	-4.5	1.3	-4.1	0.5	3.5	24.4*
CCOc1nc(C)cc(C)c1S(=O)(=O)c1ccc(Cl)cc1	0.2	-2.0	1.3	-7.2	6.7	25.1*
COc1ccccc1-n1c(CNC(=O)c2ccc(S(=O)(=O)N3CCCCC3)cc2)n[nH]c1=S	5.2	39.8*	-0.7	1.0	1.2	-2.4
Cc1cccc(C)c1OCc1cn(CC(=O)c2ccc(O)cc2)nn1	9.9	9.6	9.1	.	9.0	18.9
C#CCOCCOCCOCCNc1nc(N2CCN(C(=O)[C@H](CCC(=O)O)n3cc(CN)nn3)CC2)nc(N2CCN(C(=O)[C@H](CCC(=O)O)n3cc([C@@H](N)[C@H](C)CC)nn3)CC2)n1	-6.4	-1.6	8.4	.	6.0	22.4*
COc1cccc(C#Cc2cnc3c(c2)C(=O)N([C@@H](C)CO)C[C@H](C)[C@H](CN(C)C(=O)C2CCC2)O3)c1	4.5	-0.8	-9.8	.	9.5	21.8*
C[C@@H]1CCCCO[C@H](CN(C)S(=O)(=O)c2cccs2)[C@H](C)CN([C@@H](C)CO)C(=O)c2cc(NC(=O)CCCN(C)C)ccc2O1	.	-5.4	.	.	.	.
COc1ccc(NC(=O)N2CCCCN3[C@H](C2)[C@@H](c2ccc(C4=CCCC4)cc2)[C@@H]3CO)cc1	.	-2.0	.	.	.	.
CCN(CC(=O)NCc1ccc(F)cc1)C(=O)C(C)Oc1cccc(Cl)c1 (centres undefined)	0.5	-1.3	-0.5	-1.3	9.6	22.6*
CCOC(=O)c1ccc(NC(=O)C(=O)NCc2ccco2)cc1	12.1	0.0	2.6	1.6	0.7	24.4*
C[C@H](CO)N1C[C@H](C)[C@@H](CN(C)Cc2ccc3c(c2)OCO3)OCCCC[C@H](C)Oc2ccc(NC(=O)C3CCCCC3)cc2C1=O	.	-1.0	.	.	.	.

Assay outcomes: PubChem, several laboratories
